27 compounds from ChEMBL document CHEMBL2086373, “Identification and In-Vitro ADME Assessment of a Series of Novel Anti-Malarial Agents Suitable for Hit-to-Lead Chemistry” (ACS Med Chem Lett, 2012) can be followed below.

One series relates to Plasmodium falciparum. Briefly: Antiplasmodium activity against chloroquine-sensitive Plasmodium falciparum NF54 assessed as inhibition of [3H[hypoxanthine incorporation. Format: functional, organism-based. A digest of the protocol: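 Run at Swiss TPH on P. falciparum NF54 (3D7 is a clone of it). Read-out is 3H-hypoxanthine incorporation. IC50 is the mean of ≥2 experiments.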

The nature of series [1]: […]-phosphate buffered saline partition coefficient, log D after 5 hrs by LC-UV analysis at pH 7.4. Format: physicochemical. The following applies: octan-1-ol/phosphate buffered saline. The method, boiled down:
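Log D from partition between octan-1-ol and phosphate-buffered PBS at pH 7.4.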

Series [2] in a line: Apparent permeability of the compound from apical to basal side of human Caco2 cells at 10 uM after 60 mins. Format: ADME, cell-based. The conditions noted are these: Caco-2. The method, boiled down:
(§1)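 Apical and basal chambers in HBSS, pH 7.4. Compound at 10 μM added to the donor side at time zero. Donor and acceptor chambers both sampled after 60 min at 37 °C. A>B permeability reported in 10^-6 cm/s, plus efflux ratio.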

For series [3], the system named is Plasmodium berghei. Briefly: Antimalarial activity against GFP-transfected Plasmodium berghei ANKA infected in mouse assessed as change in host survival time at 50 mg/kg, sc administered QD for 4 days relative to untreated control. Format: functional, organism-based. The arrangement: dose 50 mg/kg. A digest of the protocol:
(§2)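 Peters 4-day test: 50 mg/kg given sc once daily for 4 days. Parasitemia reduction and survival days are compared against infected, untreated control animals.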

Series [4] in a line: Kinetic solubility of the compound in phosphate buffered saline after 2 hrs at pH 7.4. Format: physicochemical. The following applies: read-out: Kinetic_solubility. A digest of the protocol: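 Kinetic solubility measured in PBS, pH 7.4.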
The test system of series [5] is Plasmodium berghei. Briefly: Antimalarial activity against GFP-transfected Plasmodium berghei ANKA infected in mouse assessed as reduction in parasitemia at 50 mg/kg, sc administered QD for 4 days relative to vehicle-treated control. It is filed as functional. The arrangement: scale not given: the % may be the effect or the level left. The following applies: route subcutaneous. A digest of the protocol:
as §2

A short description of series [6]: Efflux ratio of apparent permeability across human Caco2 cells at 10 uM after 60 mins. Format: ADME, cell-based. The following applies: Caco-2. A digest of the protocol:
as §1

Series [7] can be described thus: Metabolic stability in human hepatic microsomes assessed as % turnover at 1 uM after 40 mins by LC/MS/MS analysis. The following applies: liver microsomes. A general note: Liver microsomes are vesicles of endoplasmic reticulum, rich in cytochrome P450 enzymes.

The structures appear in SMILES notation. ≈ marks a conversion by molar mass, not a printed value. Calls of active or inactive are those of the source. The rule behind the calls is not given here.

As to `Cc1ccc(-n2c(Sc3ncnc4sccc34)nnc2N2CCCC2)cc1`, the IC50 with Plasmodium falciparum was found to be 0.15 µM.

As for `Cc1nnc(N2CCOCC2)c2nn(-c3ccccc3)c(C)c12`, the IC50 with Plasmodium falciparum was more than 100 µM.

For the compound `CCCCN1CN=C(Nc2nc(C)c3ccccc3n2)NC1`, the IC50 in the series on Plasmodium falciparum stood at 1.58 µM.

In the case of `Cc1nc(NC2=NCCC(=O)N2)nc2ccccc12`, in the series with Plasmodium falciparum, the IC50 is more than 100 µM.

Consider `COc1cccc(-n2nc3c(C)nnc(C)c3c2C)c1`, for which the IC50 in the series with Plasmodium falciparum is more than 100 µM.

For the compound `COc1ccc(CNc2cccc3[nH]c(C)nc23)cc1`, in the series on Plasmodium falciparum, the IC50 stood at 9.9 µM.

As to `COc1nc(NC(=N)N)nc2ccc(C)cc12`, the IC50 with Plasmodium falciparum came out at 0.74 µM.

Consider `CCc1nnc(Sc2ncnc3sccc23)[nH]1`, for which the IC50 with Plasmodium falciparum is 1.16 µM.

Turning to `O=C(Cc1ccccc1)Nc1cccc2[nH]c(C(F)(F)F)nc12`, the IC50 in the series on Plasmodium falciparum is more than 100 µM.

Take `Cc1ccc(-n2nc3c(Cl)nnc(C)c3c2C)cc1`: the half-inhibitory concentration (IC50) in the series on Plasmodium falciparum was determined as 0.31 µM.

Regarding `CCOc1ccc(-n2nc3c(Cl)nnc(C)c3c2C)cc1`, the IC50 in the series with Plasmodium falciparum was 0.34 µM.

Consider `c1ccn2c(Sc3ncnc4sccc34)nnc2c1`, for which, in the series on Plasmodium falciparum, the half-inhibitory concentration (IC50) was determined as 0.15 µM. The logD at 5 h in series [1] was more than 3.8. Moreover, the Papp A→B at 1 h, 10 µM in series [2] was 50 ×10⁻⁶ cm/s. The result with Plasmodium berghei [3] was inactive. In addition, the solubility kinetic at 2 h in series [4] was 20 µM (≈ 5.71 µg/mL). For the same compound, in the series with Plasmodium berghei [5], the Activity is on record as 34%. Besides, the efflux ratio at 1 h, 10 µM in series [6] worked out at 0.28. Further, the % turnover at 40 min, 1 µM in series [7] turned out to be 50%.

Take `CC(=O)/N=C(/NC(C)=O)Nc1nc(C)c2cc(C)ccc2n1`: in the series with Plasmodium falciparum, the IC50 was 3.74 µM.

Consider `Fc1ccc(CNc2cccc3[nH]c(C(F)(F)F)nc23)cc1`, for which the IC50 with Plasmodium falciparum came to 0.49 µM. This compound had a logD at 5 h in series [1] of 2. Besides, the apparent permeability from apical to basolateral (Papp A→B) at 1 h, 10 µM in series [2] was 1.5 ×10⁻⁶ cm/s. For the same compound, the solubility kinetic at 2 h in series [4] was less than 5 µM. Also, the efflux ratio at 1 h, 10 µM in series [6] came out at 0.43. In addition, in series [7], the % turnover at 40 min, 1 µM amounted to 19%.

On to `Cc1sc2ncnc(Sc3nnc4ccccn34)c2c1C`, for which the half-maximal inhibitory concentration (IC50) with Plasmodium falciparum was found to be 0.46 µM.

Regarding `Cc1ccc(S(=O)(=O)Nc2cccc3[nH]c(C(F)(F)F)nc23)cc1`, the IC50 with Plasmodium falciparum is more than 100 µM.

In the case of `O=C(Nc1cccc2[nH]c(C(F)(F)F)nc12)c1ccc(Cl)cc1`, the IC50 with Plasmodium falciparum came out at 10.8 µM.

In the case of `Cc1nnc(Cl)c2nn(-c3ccccc3)c(C)c12`, the half-maximal inhibitory concentration (IC50) in the series with Plasmodium falciparum is 0.43 µM.

In the case of `Cc1ccc(-n2nc3c(C)nnc(C)c3c2C)cc1`, the IC50 in the series with Plasmodium falciparum was more than 100 µM.

`Cc1nnc(Cl)c2nn(-c3cccc(Cl)c3)c(C)c12`: in the series on Plasmodium falciparum, the IC50 was 0.28 µM.

Consider `c1ccc(-c2csc3ncnc(Sc4nnc5ccccn45)c23)cc1`, for which the IC50 in the series on Plasmodium falciparum worked out at 2.67 µM.

For `Cc1sc2ncnc(Sc3nnc(C(F)(F)F)n3C)c2c1C`, the 50% inhibitory concentration (IC50) with Plasmodium falciparum came out at 5.17 µM.

With `CCOc1nnc(C)c2c(C)n(-c3cccc(OC)c3)nc12`, in the series with Plasmodium falciparum, the IC50 was 16.1 µM.

With `COc1ccc(CNc2cccc3[nH]c(C(F)(F)F)nc23)cc1`, the IC50 with Plasmodium falciparum amounted to 3.93 µM.

As for `Cn1c(Sc2ncnc3sccc23)nnc1C1CC1`, the IC50 in the series on Plasmodium falciparum was 1.48 µM.

As for `Cc1nnc(C)c2c(C)n(-c3ccc4c(c3)OCO4)nc12`, in the series with Plasmodium falciparum, the IC50 is more than 100 µM.

For `Cc1nnc(Cl)c2nn(-c3ccc(Cl)cc3)c(C)c12`, in the series with Plasmodium falciparum, the concentration for half-maximal inhibition (IC50) was 0.42 µM.

As a reminder, the IC50 is the concentration that inhibits the measured activity by half. The logD is the decadic logarithm of the distribution of all forms, ionised or not, between an organic phase and buffer at a given pH. By Papp A→B is commonly meant the apparent permeability from the apical to the basolateral side of a cell layer. The term efflux ratio denotes a quotient of directional permeabilities that is used to spot active efflux.
